From ChEMBL document CHEMBL2021818, “Novel desosamine-modified 14- and 15-membered macrolides without antibacterial activity” (2012)
Values after ≈ are worked out from the molar mass of the structure shown.

What was measured:
Type in all cases: functional
[1] = system: Staphylococcus aureus; assay: Antibacterial activity against Staphylococcus aureus ATCC 13709 after 24 hrs at 37 degC by CLSI protocol based microdilution method; settings: ATCC 13709, 24 h
Outline: (§1)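 Macrolide-susceptible strains, broth microdilution MIC per CLSI. Media: Mueller–Hinton broth (MHB) for S. aureus and M. catarrhalis, MHB plus 5% horse serum for streptococci, Haemophilus test medium for H. influenzae. Compounds dissolved in DMF (5 mg/mL stock) and serially twofold diluted in medium over 64 to 0.125 µg/mL. MIC read after 24 h incubation at 37 °C.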

[2] = system: Streptococcus pneumoniae; assay: Antibacterial activity against Streptococcus pneumoniae ATCC […] after 24 hrs at 37 degC by CLSI protocol based microdilution method; outline: as §1
[3] = system: Streptococcus pyogenes; assay: Antibacterial activity against Streptococcus pyogenes ATCC 700294 after 24 hrs at 37 degC by CLSI protocol based microdilution method; settings: ATCC 700294, 24 h; outline: as §1
[4] = system: Moraxella catarrhalis; assay: Antibacterial activity against Moraxella catarrhalis ATCC 23246 after 24 hrs at 37 degC by CLSI protocol based microdilution method; settings: ATCC 23246, 24 h; outline: as §1
[5] = system: Haemophilus influenzae; assay: Antibacterial activity against Haemophilus influenzae ATCC 49247 after 24 hrs at 37 degC by CLSI protocol based microdilution method; settings: ATCC 49247, 24 h; outline: as §1

Row | SMILES | MIC [1] [µg/mL] | MIC [2] [µg/mL] | MIC [3] [µg/mL] | MIC [4] [µg/mL] | MIC [5] [µg/mL]
1 | CC[C@H]1OC(=O)[C@H](C)[C@@H](O[C@H]2C[C@@](C)(OC)[C@@H](O)[C@H](C)O2)[C@H](C)[C@@H](O[C@@H]2O[C@H](C)C[C@H]3[C@H]2OC(=O)N3C)[C@](C)(O)C[C@@H](C)CN(C)[C@H](C)[C@@H](O)[C@]1(C)O | > 64 | > 64 | > 64 | > 64 | > 64
2 | CC[C@H]1OC(=O)[C@H](C)[C@@H](O[C@H]2C[C@@](C)(OC)[C@@H](O)[C@H](C)O2)[C@H](C)[C@@H](O[C@@H]2O[C@H](C)C[C@H](N)[C@H]2O)[C@](C)(O)C[C@@H](C)CN(C)[C@H](C)[C@@H](O)[C@]1(C)O | > 64 | 4 (≈ 5.55 µM) | 32 (≈ 44.4 µM) | 8 (≈ 11.1 µM) | 64 (≈ 88.8 µM)
3 | CC[C@H]1OC(=O)[C@H](C)[C@@H](O[C@H]2C[C@@](C)(OC)[C@@H](O)[C@H](C)O2)[C@H](C)[C@@H](O[C@@H]2O[C@H](C)C[C@H](NC)[C@H]2O)[C@](C)(OC)C[C@@H](C)C(=O)N[C@H](C)[C@@H](O)[C@]1(C)O | > 64 | 32 (≈ 42.7 µM) | 64 (≈ 85.5 µM) | 16 (≈ 21.4 µM) | > 64
4 | CCCN1C(=O)O[C@H]2[C@H](O[C@@H]3[C@@H](C)[C@H](O[C@H]4C[C@@](C)(OC)[C@@H](O)[C@H](C)O4)[C@@H](C)C(=O)O[C@H](CC)[C@@](C)(O)[C@H](O)[C@@H](C)N(C)C[C@H](C)C[C@@]3(C)O)O[C@H](C)C[C@@H]21 | > 64 | > 64 | > 64 | > 64 | > 64
5 | CC[C@H]1OC(=O)[C@H](C)[C@@H](O[C@H]2C[C@@](C)(OC)[C@@H](O)[C@H](C)O2)[C@H](C)[C@@H](O[C@@H]2O[C@H](C)C[C@H](NC)[C@H]2O)[C@](C)(O)C[C@@H](C)CN(C)[C@H](C)[C@@H](O)[C@]1(C)O | 16 (≈ 21.8 µM) | 2 (≈ 2.72 µM) | 2 (≈ 2.72 µM) | 2 (≈ 2.72 µM) | > 64
6 | CCCCCCN1C(=O)O[C@H]2[C@H](O[C@@H]3[C@@H](C)[C@H](O[C@H]4C[C@@](C)(OC)[C@@H](O)[C@H](C)O4)[C@@H](C)C(=O)O[C@H](CC)[C@@](C)(O)[C@H](O)[C@@H](C)N(C)C[C@H](C)C[C@@]3(C)O)O[C@H](C)C[C@@H]21 | > 64 | > 64 | > 64 | > 64 | > 64
7 | CC[C@H]1OC(=O)[C@H](C)[C@@H](O[C@H]2C[C@@](C)(OC)[C@@H](O)[C@H](C)O2)[C@H](C)[C@@H](O[C@@H]2O[C@H](C)C[C@H]3[C@H]2OC(=O)N3C)[C@](C)(OC)C[C@@H](C)C(=O)[C@H](C)[C@@H](O)[C@]1(C)O | > 64 | > 64 | > 64 | > 64 | > 64
8 | CC[C@H]1OC(=O)[C@H](C)[C@@H](O[C@H]2C[C@@](C)(OC)[C@@H](O)[C@H](C)O2)[C@H](C)[C@@H](O[C@@H]2O[C@H](C)C[C@H]3[C@H]2OC(=O)N3CC)[C@](C)(OC)C[C@@H](C)C(=O)[C@H](C)[C@@H](O)[C@]1(C)O | > 64 | > 64 | > 64 | > 64 | > 64
9 | CC[C@H]1OC(=O)[C@H](C)[C@@H](O[C@H]2C[C@@](C)(OC)[C@@H](O)[C@H](C)O2)[C@H](C)[C@@H](O[C@@H]2O[C@H](C)C[C@@H]3NC(=O)O[C@@H]23)[C@](C)(O)C[C@@H](C)CN(C)[C@H](C)[C@@H](O)[C@]1(C)O | > 64 | > 64 | > 64 | > 64 | > 64
10 | CC[C@H]1OC(=O)[C@H](C)[C@@H](O[C@H]2C[C@@](C)(OC)[C@@H](O)[C@H](C)O2)[C@H](C)[C@@H](O[C@@H]2O[C@H](C)C[C@@H]3NC(=O)O[C@@H]23)[C@](C)(OC)C[C@@H](C)C(=O)N[C@H](C)[C@@H](O)[C@]1(C)O | > 64 | > 64 | > 64 | > 64 | > 64
11 | CC[C@H]1OC(=O)[C@H](C)[C@@H](O[C@H]2C[C@@](C)(OC)[C@@H](O)[C@H](C)O2)[C@H](C)[C@@H](O[C@@H]2O[C@H](C)C[C@H]3[C@H]2OC(=O)N3CC)[C@](C)(O)C[C@@H](C)CN(C)[C@H](C)[C@@H](O)[C@]1(C)O | > 64 | > 64 | > 64 | > 64 | > 64
12 | CC[C@H]1OC(=O)[C@H](C)[C@@H](O[C@H]2C[C@@](C)(OC)[C@@H](O)[C@H](C)O2)[C@H](C)[C@@H](O[C@@H]2O[C@H](C)C[C@H](N)[C@H]2O)[C@](C)(OC)C[C@@H](C)C(=O)N[C@H](C)[C@@H](O)[C@]1(C)O | > 64 | > 64 | > 64 | > 64 | > 64
13 | CC[C@H]1OC(=O)[C@H](C)[C@@H](O[C@H]2C[C@@](C)(OC)[C@@H](O)[C@H](C)O2)[C@H](C)[C@@H](O[C@@H]2O[C@H](C)C[C@H](NC)[C@H]2O)[C@](C)(OC)C[C@@H](C)C(=O)[C@H](C)[C@@H](O)[C@]1(C)O | 4 (≈ 5.45 µM) | < 0.25 | < 0.25 | 2 (≈ 2.73 µM) | > 64
14 | CC[C@H]1OC(=O)[C@H](C)[C@@H](O[C@H]2C[C@@](C)(OC)[C@@H](O)[C@H](C)O2)[C@H](C)[C@@H](O[C@@H]2O[C@H](C)C[C@H](N)[C@H]2O)[C@](C)(OC)C[C@@H](C)C(=O)[C@H](C)[C@@H](O)[C@]1(C)O | > 64 | 2 (≈ 2.78 µM) | 2 (≈ 2.78 µM) | 16 (≈ 22.2 µM) | > 64
15 | CCCN1C(=O)O[C@H]2[C@H](O[C@@H]3[C@@H](C)[C@H](O[C@H]4C[C@@](C)(OC)[C@@H](O)[C@H](C)O4)[C@@H](C)C(=O)O[C@H](CC)[C@@](C)(O)[C@H](O)[C@@H](C)NC(=O)[C@H](C)C[C@@]3(C)OC)O[C@H](C)C[C@@H]21 | > 64 | > 64 | > 64 | > 64 | > 64
16 | CC[C@H]1OC(=O)[C@H](C)[C@@H](O[C@H]2C[C@@](C)(OC)[C@@H](O)[C@H](C)O2)[C@H](C)[C@@H](O[C@@H]2O[C@H](C)C[C@H](N(C)C)[C@H]2O)[C@](C)(O)C[C@@H](C)CN(C)[C@H](C)[C@@H](O)[C@]1(C)O [AZITHROMYCIN] | 1 (≈ 1.34 µM) | < 0.125 | < 0.125 | < 0.125 | 2 (≈ 2.67 µM)
17 | CC[C@H]1OC(=O)[C@H](C)[C@@H](O[C@H]2C[C@@](C)(OC)[C@@H](O)[C@H](C)O2)[C@H](C)[C@@H](O[C@@H]2O[C@H](C)C[C@H](N(C)C)[C@H]2O)[C@](C)(OC)C[C@@H](C)C(=O)N[C@H](C)[C@@H](O)[C@]1(C)O | 32 (≈ 41.9 µM) | 1 (≈ 1.31 µM) | 4 (≈ 5.24 µM) | 0.5 (≈ 0.655 µM) | 16 (≈ 21 µM)
18 | CC[C@H]1OC(=O)[C@H](C)[C@@H](O[C@H]2C[C@@](C)(OC)[C@@H](O)[C@H](C)O2)[C@H](C)[C@@H](O[C@@H]2O[C@H](C)C[C@H]3[C@H]2OC(=O)N3C)[C@](C)(OC)C[C@@H](C)C(=O)N[C@H](C)[C@@H](O)[C@]1(C)O | > 64 | > 64 | > 64 | > 64 | > 64
